Measurements reported in EPA's CvTdb concentration-time database.

Experiments:
Rat [1] = test: concentration in plasma after dosing
Rat [2] = test: concentration in brain after dosing
rat [3] = test: concentration in blood after dosing; negative times count back from the end of exposure; conditions: dosed: trichloroethylene, 50 ppm, inhalation, duration: 4 hr, male, Sprague Dawley
human = test: concentration in blood after dosing; negative times count back from the end of exposure; conditions: dosed: trichloroethylene, inhalation
Summary of the method: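 Data points giving concentration or amount against time came from published in vivo toxicokinetic studies and from two structured collections. PubMed searching, classifier screening and manual review located the studies. Most points were digitised from plot screenshots using WebPlotDigitizer, the rest were copied from tables, and all keep their reported units.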

c1ccncc1 [Pyridine]
concentration in plasma [ng/mL], Rat [1], dosed: Pyridine
Conditions	iv	oral
0.05 h, 5 mg/kg, Male, F344	5520	–
0.25 h, 5 mg/kg, Male, F344	2430	–
0.25 h, 10 mg/kg, Male, F344	4140	–
0.5 h, 5 mg/kg, Male, F344	3550	2630
0.5 h, 25 mg/kg, Male, F344	–	16500
1 h, 5 mg/kg, Male, F344	–	2900
1 h, 25 mg/kg, Female, Harlan Sprague-Dawley	–	18800
2 h, 5 mg/kg, Male, F344	2390	2920
2 h, 10 mg/kg, Male, F344	185	–
2 h, 25 mg/kg, Female, Harlan Sprague-Dawley	–	15700
2 min, 10 mg/kg, Male, F344	4390	716
4 h, 5 mg/kg, Male, F344	2090	2610
4 h, 25 mg/kg, Male, F344	–	15000
5 min, 5 mg/kg, Male, F344	–	1700
5 min, 10 mg/kg, Male, F344	2280	–
5 min, 25 mg/kg, Male, F344	–	5570
6 h, 5 mg/kg, Male, F344	1640	1550
6 h, 25 mg/kg, Male, F344	–	15300
8 h, 5 mg/kg, Male, F344	1620	1070
8 h, 25 mg/kg, Female, Harlan Sprague-Dawley	–	15400
9 h, 5 mg/kg, Male, F344	–	1280
10 min, 10 mg/kg, Male, F344	–	3820
11 h, 5 mg/kg, Male, F344	–	659
14 h, 25 mg/kg, Female, Harlan Sprague-Dawley	–	10000
20 h, 25 mg/kg, Male, F344	–	2910
20 min, 10 mg/kg, Female, Harlan Sprague-Dawley	–	2720
20 min, 10 mg/kg, Male, F344	3160	–
24 h, 25 mg/kg, Male, F344	–	1640
40 h, 100 mg/kg, Male, F344	–	11600
40 min, 10 mg/kg, Female, Harlan Sprague-Dawley	–	2560
50 min, 10 mg/kg, Male, F344	3220	–

CC(C)[C@]12CC(=O)[C@H](C)[C@H]1C2 [alpha-Thujone]
dosed: alpha-Thujone, oral
Conditions	concentration in brain, Rat [2] [ng/g]	concentration in plasma, Rat [1] [ng/mL]
0.5 h, 25 mg/kg, Female, Harlan Sprague Dawley	801	189
0.5 h, 25 mg/kg, Male, Harlan Sprague Dawley	689	407
0.5 h, 50 mg/kg, Female, Harlan Sprague Dawley	1350	474
0.5 h, 50 mg/kg, Male, Harlan Sprague Dawley	2470	710
1.5 h, 25 mg/kg, Male, Harlan Sprague Dawley	299	156
1.5 h, 50 mg/kg, Female, Harlan Sprague Dawley	966	491
1.5 h, 50 mg/kg, Male, F344	952	294
1.5 h, 50 mg/kg, Male, Harlan Sprague Dawley	677	116
2 min, 25 mg/kg, Female, Harlan Sprague Dawley	77.8	29.7
2 min, 25 mg/kg, Male, Harlan Sprague Dawley	21	45.2
2 min, 50 mg/kg, Female, Harlan Sprague Dawley	44.8	109
2 min, 50 mg/kg, Male, Harlan Sprague Dawley	40.6	11.9
3 h, 25 mg/kg, Female, Harlan Sprague Dawley	390	104
3 h, 25 mg/kg, Male, Harlan Sprague Dawley	122	134
3 h, 50 mg/kg, Female, Harlan Sprague Dawley	517	214
3 h, 50 mg/kg, Male, Harlan Sprague Dawley	1130	255
5 min, 25 mg/kg, Male, Harlan Sprague Dawley	414	146
5 min, 50 mg/kg, Female, F344	2010	1480
5 min, 50 mg/kg, Female, Harlan Sprague Dawley	508	427
6 h, 25 mg/kg, Female, Harlan Sprague Dawley	270	84.7
6 h, 25 mg/kg, Male, Harlan Sprague Dawley	77.1	119
6 h, 50 mg/kg, Female, F344	437	146
6 h, 50 mg/kg, Female, Harlan Sprague Dawley	648	209
6 h, 50 mg/kg, Male, Harlan Sprague Dawley	518	174
10 min, 25 mg/kg, Male, Harlan Sprague Dawley	689	323
10 min, 50 mg/kg, Female, F344	4550	1200
10 min, 50 mg/kg, Female, Harlan Sprague Dawley	1030	547
10 min, 50 mg/kg, Male, F344	6400	2200
10 min, 50 mg/kg, Male, Harlan Sprague Dawley	6510	2050
12 h, 25 mg/kg, Female, Harlan Sprague Dawley	12.7	3.31
12 h, 25 mg/kg, Male, Harlan Sprague Dawley	–	16.4
12 h, 50 mg/kg, Female, Harlan Sprague Dawley	48.5	24.3
12 h, 50 mg/kg, Male, Harlan Sprague Dawley	31.7	11.6

dosed: 76231-76-0, 3.0 mg/kg, iv, F344
Conditions	concentration in brain, Rat [2] [ng/g]	concentration in plasma, Rat [1] [ng/mL]
2 h, Female	16.8	4.41
2.5 h, Female	11.6	2.79
3 h, Female	11.6	–
4 h, Male	26.3	–
12 h, Male	–	3.95

OCC(Cl)(Cl)Cl [trichloroethanol (free)]
rat [3]
Conditions	concentration in blood [ng/mL]
0.1729 h	1250
0.1865 h	2020
0.2651 h	1140
0.2753 h	828
0.3836 h	2260
0.4311 h	1340
0.5027 h	1180
0.594 h	829
0.9111 h	1110
0.9517 h	1010
1.022 h	1130
1.11 h	898
1.769 h	955
1.908 h	1010
2.006 h	889
3.915 h	1650
3.921 h	897
4.003 h	757
5.934 h	757
5.937 h	703
5.949 h	1380
5.978 h	655
7.942 h	1260
7.97 h	667
7.992 h	595
9.919 h	656
9.986 h	538
10.01 h	509
10.11 h	1120
11.91 h	627
11.95 h	1030
11.98 h	546
12.02 h	481
13.9 h	557
13.93 h	469
13.94 h	1040
13.99 h	534
15.9 h	507
15.93 h	893
15.95 h	448
17.94 h	348
17.96 h	350
41 s	978
86 s	1200

rat [3], during exposure
Conditions	concentration in blood [ng/mL]
-169 s	1350
-3.506 h	437
-3.433 h	315
-3.408 h	626
-3.033 h	1060
-3.009 h	547
-3 h	486
-2.975 h	327
-2.015 h	830
-2.001 h	1560
-1.996 h	845
-1.989 h	628
-1.021 h	1080
-1.008 h	1890
-0.9983 h	790
-0.9843 h	968
-0.032 h	1940

human, 100 ppm, duration: 4 hr, person
Conditions	concentration in blood [ng/mL]
0.2566 h	2040
0.515 h	2000
1.032 h	1910
1.986 h	1740
3.954 h	1400
5.921 h	1180
7.947 h	1070
9.954 h	944
11.96 h	896
13.99 h	727
15.97 h	577
18 h	459

human, 100 ppm, duration: 4 hr, person, during exposure
Conditions	concentration in blood [ng/mL]
-5 s	2030
-3.524 h	172
-2.99 h	481
-2.021 h	1060
-0.9915 h	1570

OCC(Cl)(Cl)Cl [trichloroethanol]
concentration in blood [mg/kg], human, duration: 2 hr - 20 min
Conditions	0 h	0.5 h	1 h	1.5 h	2 h	21 h
1348 mg	2.8	2.7	2.6	2.5	2.4	0.8
1681 mg	3	3.3	3.3	3.2	3.1	1
3907 mg	3.9	4.5	4.2	4.4	4.4	1.6

human
Conditions	concentration in blood
-1.833 h, 1348 mg, duration: 2 hr - 20 min, during exposure	0.8 mg/kg
-1.833 h, 1681 mg, duration: 2 hr - 20 min, during exposure	0.7 mg/kg
-1.833 h, 3907 mg, duration: 2 hr - 20 min, during exposure	1.4 mg/kg
-1 h, 1348 mg, duration: 2 hr - 20 min, during exposure	1.3 mg/kg
-1 h, 1681 mg, duration: 2 hr - 20 min, during exposure	1.9 mg/kg
-1 h, 3907 mg, duration: 2 hr - 20 min, during exposure	2.2 mg/kg
-0.5 h, 1348 mg, duration: 2 hr - 20 min, during exposure	2.2 mg/kg
-0.5 h, 1681 mg, duration: 2 hr - 20 min, during exposure	2.1 mg/kg
-0.5 h, 3907 mg, duration: 2 hr - 20 min, during exposure	3.1 mg/kg
0 h, 100 ppm, duration: 6 hr, female	4110 ng/mL
18 h, 100 ppm, duration: 6 hr, female	2420 ng/mL
24 h, 100 ppm, duration: 6 hr, female	5640 ng/mL
42 h, 100 ppm, duration: 6 hr, female	2510 ng/mL
48 h, 100 ppm, duration: 6 hr, female	5750 ng/mL
66 h, 100 ppm, duration: 6 hr, female	3180 ng/mL
72 h, 100 ppm, duration: 6 hr, female	9060 ng/mL
90 h, 100 ppm, duration: 6 hr, female	5590 ng/mL
96 h, 100 ppm, duration: 6 hr, female	9010 ng/mL

Conditions	concentration in blood [ng/mL]
human, -6 h, 100 ppm, duration: 6 hr, female, during exposure	212
